The first test has as its system Rattus norvegicus. In words: The recovery of radioactivity 20 min after administration of [3H]- labeled steroids to rat plasma. Format: functional, organism-based. A digest of the protocol:
(§1)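 Adult male Sprague-Dawley rats (240-260 g), four per group, were given 100 μCi tritiated steroid by tail vein in ethanol-saline. Blood and brain were collected 20 min later and aliquots counted for radioactivity (dpm/mL plasma, dpm/g brain). The brain/plasma ratio was also taken; means ± SE.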
For `CC(=O)[C@H]1CC[C@H]2[C@@H]3CC[C@H]4C[C@H](O)CC[C@]4(C)[C@H]3CC[C@]12C` [BREXANOLONE], the Recovery turned out to be 176000 dpm ml-1. Turning to `C[C@]12CC[C@@H](O)C[C@@H]1CC[C@@H]1[C@@H]2CC[C@]2(C)[C@@H](C(=O)CO)CC[C@@H]12`, the Recovery amounted to 316000 dpm ml-1.

The species named for the next test is Rattus norvegicus. In words: Percent of total tritium in extracts of rat brain. Format: functional. In a few lines:
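Groups of four adult male Sprague-Dawley rats (240-260 g) received 100 μCi 3H-steroid in ethanol-saline by tail vein and were killed after 20 min. Brain was homogenized in chloroform/methanol (2:1) and the extract separated by HPLC (75% aqueous methanol) alongside unlabeled internal standards read at 280 nm. Fraction radioactivity was expressed as % of total brain tritium; means ± SE.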
In turn, `CC(=O)[C@H]1CC[C@H]2[C@@H]3CC[C@H]4C[C@H](O)CC[C@]4(C)[C@H]3CC[C@]12C` [BREXANOLONE] came in with a Total tritium of 50.4%. In the case of `C[C@]12CCC(=O)C[C@@H]1CC[C@@H]1[C@@H]2CC[C@]2(C)C(C(=O)CO)CC[C@@H]12` (some centres undefined), the Total tritium worked out at 46.1%. The molecule `C[C@]12CC[C@@H](O)C[C@@H]1CC[C@@H]1[C@@H]2CC[C@]2(C)[C@@H](C(=O)CO)CC[C@@H]12` registered a Total tritium of 48.1%. Take `CC(=O)C1CC[C@H]2[C@@H]3CC[C@H]4CC(=O)CC[C@]4(C)[C@H]3CC[C@]12C` (some centres undefined): the Total tritium stood at 40.6%.

The species named for a further test is Rattus norvegicus. As to the kind of experiment: Effect on the potentiation of muscimol-stimulated 36Cl- uptake in rat brain synaptoneurosomes. Format: functional. In a few lines: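 Cerebral cortex synaptoneurosomes from adult male Sprague-Dawley rats (180-200 g), homogenized in Tris-Hepes buffer pH 7.4 with salts and glucose, filtered and washed. Tubes held 1 mg protein. Steroid plus 3 μM muscimol preincubated 10 min at 30 °C, then 0.5 µCi 36Cl- added. Uptake stopped after 5 s with ice-cold picrotoxin buffer and filtered. Counted by scintillation, in quadruplicate; increase measured over muscimol alone.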
As for `CC(=O)C1CC[C@H]2[C@@H]3CC[C@H]4C/C(=N\O)CCC4(C)[C@H]3CCC12C` (some centres undefined), the Potentiation is -3.26 nM/mg. Regarding `C[C@]12CC[C@@H](O)C[C@H]1CC[C@@H]1[C@@H]2CC[C@]2(C)C(=O)CC[C@@H]12` [ETIOCHOLANOLONE], the Potentiation stood at 4.9 nM/mg.

For the molecule `CC1([C@H]2CC[C@H]3[C@@H]4CC[C@@H]5C[C@H](O)CC[C@]5(C)[C@H]4CC[C@]23C)OCCO1`, the Potentiation is -0.96 nM/mg.

`CC(=O)[C@H]1CC[C@H]2[C@@H]3CC[C@H]4C[C@H](O)CC[C@]4(C)[C@H]3CC[C@]12C` [BREXANOLONE]: the Potentiation was determined as 10.9 nM/mg. On the same count and under the same terms, next, `CC(=O)O[C@@H]1CC[C@@]2(C)[C@@H](CC[C@@H]3[C@@H]2CC[C@]2(C)[C@@H](C(C)=O)CC[C@@H]32)C1`: 2.57 nM/mg; `C[C@]12CC[C@@H](O)C[C@@H]1CC[C@@H]1[C@@H]2CC[C@]2(C)C(=O)CC[C@@H]12` [ANDROSTERONE]: 7 nM/mg.

`CC(=O)[C@H]1CC[C@H]2[C@@H]3CCC4=C[C@H](O)CC[C@]4(C)[C@H]3CC[C@]12C`: the Potentiation came out at 10.4 nM/mg.

As to `CC(=O)OCC(=O)[C@H]1CCC2C3CC[C@H]4C[C@H](O)CC[C@]4(C)C3=CC[C@@]21C` (some centres undefined), the Potentiation was 0.34 nM/mg.

As to `C[C@]12CCC(=O)C[C@@H]1CC[C@@H]1[C@@H]2CC[C@]2(C)C(C(=O)CO)CC[C@@H]12` (some centres undefined), the Potentiation is -1.95 nM/mg. Still for that read-out and setting: next, `C[C@H](O)[C@H]1CC[C@H]2[C@@H]3CC[C@H]4C[C@H](O)CC[C@]4(C)[C@H]3CC[C@]12C`: 1.97 nM/mg. The same measure, in the same setting: next, `CC(=O)OCC(=O)[C@H]1CC[C@H]2[C@@H]3CC[C@H]4C[C@H](OC(C)=O)CC[C@]4(C)[C@H]3CC[C@]12C`: 1.37 nM/mg. Still for that read-out and setting: next, `C[C@]12CC[C@@H](O)C[C@H]1CC[C@@H]1[C@@H]2CC[C@]2(C)[C@@H](C(=O)CO)CC[C@@H]12`: 7.7 nM/mg; `CC(=O)[C@H]1CCC2C3CCC4=C[C@@H](O)CC[C@]4(C)C3CC[C@@]21C` (some centres undefined): 1.43 nM/mg.

As to `CC(=O)[C@H]1CCC2C3CC[C@H]4C[C@H](O)CC[C@]4(C)C3=CC[C@@]21C` (some centres undefined), the Potentiation stood at 1.23 nM/mg. For `CC(=O)OCC(=O)[C@H]1CC[C@H]2[C@@H]3CC[C@@H]4C[C@H](O)CC[C@]4(C)[C@H]3CC[C@]12C`, the Potentiation is 10.3 nM/mg. For `COC(=O)[C@H]1CC[C@H]2[C@@H]3CC[C@H]4C[C@H](O)CC[C@]4(C)[C@H]3CC[C@]12C`, the Potentiation came to 3.6 nM/mg.

As for `C[C@]12CC[C@@H](O)C[C@@H]1CC[C@@H]1[C@@H]2CC[C@]2(C)[C@@H](C#N)CC[C@@H]12`, the Potentiation came to 13 nM/mg.

As to `C[C@]12CC[C@@H](O)C[C@@H]1CC[C@@H]1[C@@H]2CC[C@]2(C)[C@H](C#N)CC[C@@H]12`, the Potentiation is -2.1 nM/mg. Turning to `CC(=O)[C@H]1CC[C@H]2[C@@H]3CC[C@@H]4C[C@H](O)CC[C@]4(C)[C@H]3C[C@H](O)[C@]12C`, the Potentiation is -2.58 nM/mg. Turning to `CC(=O)[C@H]1CC[C@H]2[C@@H]3CC[C@@H]4C[C@H](O)CC[C@]4(C)[C@H]3[C@H](O)C[C@]12C`, the Potentiation turned out to be 0.98 nM/mg. Consider `CC(=O)OCC(=O)[C@H]1CC[C@H]2[C@@H]3CC[C@H]4C[C@H](O)CC[C@]4(C)[C@H]3CC[C@]12C`, for which the Potentiation is 12.2 nM/mg. `C[C@]12CC[C@@H](O)C[C@@H]1CC[C@@H]1[C@@H]2CC[C@]2(C)[C@@H](C(=O)COS(C)(=O)=O)CC[C@@H]12`: the Potentiation came to 7.9 nM/mg. For the molecule `CC1([C@H]2CC[C@H]3[C@@H]4CC[C@H]5C[C@H](O)CC[C@]5(C)[C@H]4CC[C@]23C)OCCO1`, the Potentiation is 0.16 nM/mg. For `C[C@]12CC[C@@H](O)C[C@@H]1CC[C@@H]1[C@@H]2CC[C@]2(C)[C@@H](C(=O)CO)CC[C@@H]12`, the Potentiation was determined as 13.1 nM/mg. As to `CC(=O)[C@H]1CC[C@H]2[C@@H]3CC[C@H]4C[C@H](O)CC[C@]4(C)[C@H]3[C@H](O)C[C@]12C`, the Potentiation came to 0.7 nM/mg. On to `CC(=O)[C@H]1CC[C@H]2[C@@H]3CCC4=CC(=O)CC[C@]4(C)[C@H]3CC[C@]12C` [PROGESTERONE], for which the Potentiation was -1.8 nM/mg. As for `C[C@]12CC[C@@H](O)C[C@@H]1CC[C@@H]1[C@@H]2CC[C@]2(C)/C(=N\O)CC[C@@H]12`, the Potentiation is -1.91 nM/mg. Consider `C[C@]12CC=C3C(CC[C@H]4C[C@H](O)CC[C@]34C)C1CC[C@@H]2C(=O)CO` (some centres undefined), for which the Potentiation was 1.4 nM/mg. As to `CC(=O)C1CC[C@H]2[C@@H]3CC[C@H]4CC(=O)CC[C@]4(C)[C@H]3CC[C@]12C` (some centres undefined), the Potentiation was 2.63 nM/mg. On the same count and under the same terms, next, `CC(=O)[C@@H]1CC[C@H]2[C@@H]3CC[C@H]4C[C@H](O)CC[C@]4(C)[C@H]3CC[C@]12C`: 1.12 nM/mg; `CC(=O)O[C@@H]1CC[C@@]2(C)[C@@H](CC[C@@H]3[C@@H]2CC[C@]2(C)[C@@H](C(=O)CO)CC[C@@H]32)C1`: 0.48 nM/mg.

The test system of another test is Rattus norvegicus. In words: The recovery of radioactivity 20 min after administration of [3H]- labeled steroids to rat brain. Format: functional, organism-based. A digest of the protocol:
as §1
Take `CC(=O)[C@H]1CC[C@H]2[C@@H]3CC[C@H]4C[C@H](O)CC[C@]4(C)[C@H]3CC[C@]12C` [BREXANOLONE]: the Recovery was 342000 dpm ml-1.

As to `C[C@]12CC[C@@H](O)C[C@@H]1CC[C@@H]1[C@@H]2CC[C@]2(C)[C@@H](C(=O)CO)CC[C@@H]12`, the Recovery worked out at 212000 dpm ml-1.

The values are drawn from ChEMBL document CHEMBL1124785, “Synthesis, metabolism, and pharmacological activity of 3 alpha-hydroxy steroids which potentiate GABA-receptor-mediated chloride ion uptake in rat cerebral cortical synaptoneurosomes” (1990).
